Series [1] relates to SK-N-SH. Nature of the series: Cytotoxicty against human SK-N-SH cells at 5 to 100 uM after 48 hrs by MTT assay. It counts as cell-based. A digest of the protocol:
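SK-N-SH cells exposed at 37 °C for 48 h to 0, 5, 10, 25, 50 or 100 μM inhibitor diluted in culture medium, with vehicle as 0. Survival and toxicity read by MTT reduction.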
(In general: Tetrazolium assays rely on reduction of a dye to a coloured formazan, in cell work by metabolically active cells.)

Series [2] is described as follows: Effect on mouse brain cortical mitochondrial swelling at 10 to 100 uM incubated for 5 mins by spectrophotometric analysis. It is filed as ADME, Mitochondria. A digest of the protocol: (§1)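 Cortical mitochondria isolated from mice (100 μg) kept on ice for 5 min with or without inhibitor. Swelling then triggered by adding 200 μM Ca2+ to the reaction buffer and compared with vehicle-treated mitochondria.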

In series [3] the test system is SK-N-SH. The series can be described thus: Effect on ATP level in human SK-N-SH cells at 10 to 20 uM after 48 hrs by bioluminescence analysis. It counts as ADME, cell-based. A digest of the protocol:
(§2)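 SK-N-SH cells given 5 μM oligomeric Aβ1–42 together with 10 or 20 μM inhibitor, 1 μM CsA, or vehicle. Controls were Aβ alone and cells without Aβ. After 48 h, ATP level or CcO enzymatic activity measured in cell lysates.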

The subject of series [4] is SK-N-SH. The series can be described thus: Effect on cytochrome c oxidase activity in human SK-N-SH cells at 10 to 20 uM after 48 hrs by spectrophotometrical analysis. It is filed as ADME, cell-based. An outline of the steps: as §2
The target of series [5] is Peptidyl-prolyl cis-trans isomerase F, mitochondrial (Mus musculus) (UniProt Q99KR7). Nature of the series: Inhibition of cyclophilin D in mouse brain cortical mitochondria assessed as suppression of calcium-induced mitochondrial swelling incubated for 5 mins by spectrophotometric analysis. An outline of the steps:
as §1

Structures are written as SMILES.

Sequence of Peptidyl-prolyl cis-trans isomerase F, mitochondrial (Mus musculus) (Q99KR7 whole entry): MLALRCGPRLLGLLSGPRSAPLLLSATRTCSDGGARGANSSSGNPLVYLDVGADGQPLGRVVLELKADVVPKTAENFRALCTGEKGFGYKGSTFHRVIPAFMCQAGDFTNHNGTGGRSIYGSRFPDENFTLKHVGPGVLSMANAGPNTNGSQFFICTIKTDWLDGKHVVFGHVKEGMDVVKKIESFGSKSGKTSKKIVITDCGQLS

For `Cc1nc(-c2ccc(OCC(C)C)c(C#N)c2)sc1C(=O)Nc1ccc(S(N)(=O)=O)cc1`, the Activity result (with SK-N-SH [1]; in series [2]; in the series on SK-N-SH [3]; in the series with SK-N-SH [4]) was “Non-toxic” in each case. The inhibition result in series [5] was “Dose-dependent effect”.
